Eleven molecules from ChEMBL document CHEMBL1154904 (J Med Chem, 2010) can be followed below.

Structures are written as SMILES.

The nature of data set [1]: in vitro. Particulars: human, Caco-2.
The nature of data set [2]: in vitro. The settings on record: human, Caco-2. The source holds these as a separate data set.
The nature of data set [3]: Oral bioavailability in rat at 10 mg/kg. The data set is classed as ADME, organism-based. The settings on record: in vivo. In outline: (§1)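 Fasted animals received a single oral dose of 10 mg/kg unless another dose was specified. Half-life was taken from the po profile.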
The nature of data set [4]: Cmax in rat at 30 mg/kg, po. Type of data set: ADME, organism-based. The settings on record: in vivo. Also noted: dose 30 mg/kg, route oral. An outline of the steps:
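Rats were fasted and given a single oral dose of 30 mg/kg. Cmax was taken from plasma drug concentrations.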

A short description of data set [5]: Cmax in dog at 10 mg/kg, po. The data set is classed as ADME, organism-based, Canis lupus familiaris. Particulars: in vivo. On the set-up: dose 10 mg/kg, route oral. In outline:
(§2)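 Fasted rats or dogs received a single oral dose of 10 mg/kg. Plasma drug levels gave Cmax and oral half-life.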

Data set [6] can be described thus: Oral bioavailability in dog at 10 mg/kg, po. Type of data set: ADME, organism-based, Canis lupus familiaris. Particulars: in vivo. An outline of the steps:
as §1

In data set [7] the test system is Rattus norvegicus. As to the kind of experiment: Plasma concentration in Sprague-Dawley rat electrical current-induced arterial thrombosis model at 0.3 mg/kg, iv administered 5 mins before electrical stimulation for 20 mins. The data set is classed as ADME, organism-based. On the set-up: dose 0.3 mg/kg, route intravenous. Particulars: in vivo. An outline of the steps: (§3)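 Anesthetized rats with a carotid Doppler flow probe received 10% solutol vehicle or compound (0.03–1.0 mg/kg) by slow left jugular infusion over 20 min at 0.05 mL/min. Electrical stimulation of the carotid began 5 min into the infusion and lasted 5 min. Occlusion was followed for 30 min; plasma drug levels were related to aPTT.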

The subject of data set [8] is Rattus norvegicus. Put plainly: Plasma concentration in Sprague-Dawley rat electrical current-induced arterial thrombosis model at 1 mg/kg, iv administered 5 mins before electrical stimulation for 20 mins. The data set is classed as ADME, organism-based. On the set-up: dose 1 mg/kg, route intravenous. The settings on record: in vivo. An outline of the steps:
as §3

Data set [9] can be described thus: Plasma concentration in mongrel dog arterio-venous shunt model of thrombosis at 3 mg/kg, po after 1 hr. Type of data set: ADME, organism-based, Canis lupus familiaris. Also noted: dose 3 mg/kg, route oral. In outline:
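Adult mongrel dogs of either sex (13.2–14.5 kg) were dosed orally at 3 mg/kg. After a 1 h observation period they were anesthetized with pentobarbital (35 mg/kg iv). Plasma taken at the 1 h time point was assayed for drug concentration and aPTT.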

Data set [10] can be described thus: Plasma concentration in Sprague-Dawley rat deep vein thrombosis model at 1 mg/kg, iv administered for 45 mins measured after 30 mins post dose. The data set is classed as ADME, organism-based. On the set-up: dose 1 mg/kg, route intravenous. An outline of the steps:
(§4)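 Rats received vehicle (solutol 10% and D5W) or compound by jugular vein infusion over 45 min at 0.04 mL/min, to total cumulative doses of 0.1, 0.3 or 1.0 mg/kg. Thrombus formation in the vena cava began at 30 min of infusion. Blood was drawn from a carotid catheter at the end of the experiment for coagulation times and plasma drug concentration.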

Data set [11] in a line: Plasma concentration in Sprague-Dawley rat deep vein thrombosis model at 0.1 mg/kg, iv administered for 45 mins measured after 30 mins post dose. Type of data set: ADME, organism-based. Also noted: dose 0.1 mg/kg, route intravenous. An outline of the steps:
as §4

Data set [12] is described as follows: Plasma concentration in Sprague-Dawley rat deep vein thrombosis model at 0.3 mg/kg, iv administered for 45 mins measured after 30 mins post dose. On the set-up: dose 0.3 mg/kg, route intravenous. The data set is classed as ADME, organism-based. An outline of the steps: as §4
The nature of data set [13]: Plasma concentration in Sprague-Dawley rat deep vein thrombosis model at 10 mg/kg, po measured after 70 mins post. The data set is classed as ADME, organism-based. Also noted: dose 10 mg/kg, route oral. An outline of the steps: (§5)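 For oral dosing, compound at 10, 30 or 50 mg/kg was solubilized in 0.5% methocel (5 mL/kg) and given by oral dosing tube. Rats were anesthetized 45 min after dosing, followed by the venous thrombus procedure. Blood was sampled at study termination for plasma drug concentration and coagulation times.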

Data set [14] can be described thus: Plasma concentration in Sprague-Dawley rat deep vein thrombosis model at 30 mg/kg, po measured after 70 mins post. The data set is classed as ADME, organism-based. Also noted: dose 30 mg/kg, route oral. An outline of the steps:
as §5

Data set [15] can be described thus: Plasma concentration in Sprague-Dawley rat deep vein thrombosis model at 50 mg/kg, po measured after 70 mins post. The data set is classed as ADME, organism-based. Also noted: dose 50 mg/kg, route oral. In outline:
as §5

A short description of data set [16]: Apparent volume of distribution with respect to bioavailability in healthy human at 100 to 500 […]. The data set is classed as ADME, organism-based. Particulars: in vivo, in the assay text read “100 to 500 mg” for “100 to 500 mg/kg”, read-out: Vc/F. In outline: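 Double-blind, placebo-controlled single oral solution doses (4–500 mg) in healthy fasted (≥10 h) males: six drug and two placebo subjects per cohort, given with 200 mL water. Venous blood was taken predose and at 0.5–48 h for plasma levels. aPTT was recorded in seconds and as a ratio to individual −1 h baseline.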

The nature of data set [17]: Tmax in healthy human at 4 to 500 mg po. Particulars: in vivo.
Data set [18] is described as follows: Cmax in rat at 10 mg/kg, po. Type of data set: ADME, organism-based. On the set-up: dose 10 mg/kg, route oral. Particulars: in vivo. An outline of the steps:
as §2

What is called Papp A→B is the apparent permeability from the apical to the basolateral side of a cell layer. A high value points to ready permeation. One may read the Papp B→A as the apparent permeability from the basolateral to the apical side of a cell layer. In data set [1], `Cc1ccc(CCNc2ncc(C)n(CC(=O)N(C)CCON=C(N)N)c2=O)cc1` gave a Papp A→B of 0.27 ×10⁻⁶ cm/s. In data set [2], this molecule registered a Papp B→A of 0.6 ×10⁻⁶ cm/s.

On to `Cc1cnc(NCCc2ccc(F)cc2F)c(=O)n1CC(=O)NCCONC(=N)N`, for which the Papp A→B in [1] was 0.5 ×10⁻⁶ cm/s. The Papp B→A in [2] was determined as 1.91 ×10⁻⁶ cm/s.

The term Cmax denotes the maximum level reached in the sampled fluid or tissue. A word on the Tmax: it is the time from dosing to the highest level. In the case of `Cc1cnc(NCC(F)(F)c2ccccc2)c(=O)n1CC(=O)NCCONC(=N)N`, the values for the bioavailability in data set [3] and in data set [6] were 23% and 103%, respectively. For the same molecule, the Cmax in data set [4] amounted to 3300 nM; in data set [5], 5700 nM. The concentration was 120 nM in [7] and 310 nM in [8]. Besides, the concentration at 1 h in data set [9] worked out at 870 nM. The concentration at 0.5 h in data set [10] amounted to 800 nM; in data set [11], 310 nM; in data set [12], 540 nM. Further, the concentration at 70 min in data set [13] is 100 nM; in data set [14], 760 nM; in data set [15], 730 nM. Besides, in [16], the Vd/F was found to be 530 L. This molecule displayed a Papp A→B in data set [1] of 1.37 ×10⁻⁶ cm/s. In data set [2], this molecule had a basolateral-to-apical permeability (Papp B→A) of 6.45 ×10⁻⁶ cm/s. The time of peak concentration (Tmax) in [17] was determined as 1.25 h.

For the molecule `Cc1cnc(NCCc2ccc(F)cc2)c(=O)n1CC(=O)NCCONC(=N)N`, the Papp A→B in data set [1] worked out at 0.55 ×10⁻⁶ cm/s. The Papp B→A in data set [2] was 1.48 ×10⁻⁶ cm/s.

For `Cc1cnc(NCCc2ccc(F)c(F)c2)c(=O)n1CC(=O)NCCONC(=N)N`, in data set [1], the Papp A→B came to 0.92 ×10⁻⁶ cm/s. This molecule displayed a Papp B→A in data set [2] of 1.84 ×10⁻⁶ cm/s.

In the case of `N#Cc1cnc(NCC(F)(F)c2ccccc2)c(=O)n1CC(=O)NCCON=C(N)N`, the Cmax in [18] is 200 nM; in [5] it was 3300 nM. The bioavailability in [3] was determined as 11%; in [6], 57%. Also, the concentration came out at 85 nM in data set [7] and 380 nM in [8]. The concentration at 1 h in data set [9] stood at 480 nM. The Papp A→B in data set [1] is 0.5 ×10⁻⁶ cm/s. Besides, the basolateral-to-apical permeability (Papp B→A) in data set [2] came to 2.26 ×10⁻⁶ cm/s.

In data set [1], `Cc1cnc(NCCc2cccc3ccccc23)c(=O)n1CC(=O)NCCON=C(N)N` had a Papp A→B of 0.32 ×10⁻⁶ cm/s. This molecule yielded an apparent permeability from basolateral to apical (Papp B→A) in data set [2] of 11.8 ×10⁻⁶ cm/s.

In [1], `Cc1cnc(NCC(c2ccccc2)c2ccccc2)c(=O)n1CC(=O)NCCONC(=N)N` gave an apical-to-basolateral permeability (Papp A→B) of 0.14 ×10⁻⁶ cm/s. This molecule displayed a Papp B→A in data set [2] of 13 ×10⁻⁶ cm/s.

For the molecule `CCc1ccc(CCNc2ncc(C)n(CC(=O)NCCONC(=N)N)c2=O)cc1`, the apical-to-basolateral permeability (Papp A→B) in data set [1] was determined as 0.29 ×10⁻⁶ cm/s. In [2], this molecule had a basolateral-to-apical permeability (Papp B→A) of 10.3 ×10⁻⁶ cm/s.

Consider `Cc1cnc(NCCc2ccc3c(c2)CCC3)c(=O)n1CC(=O)NCCONC(=N)N`, for which the Papp A→B in [1] was 0.67 ×10⁻⁶ cm/s. This molecule also yielded a Papp B→A in data set [2] of 4.29 ×10⁻⁶ cm/s.

Turning to `N=C(N)NOCCNC(=O)Cn1c(Cl)cnc(NCC(F)(F)c2ccccc2)c1=O`, the highest concentration (Cmax) in data set [18] amounted to 200 nM; in data set [5], 1600 nM. The bioavailability in data set [3] came to 9%; in [6] it was 60%. The molecule further showed a Papp A→B in [1] of 0.5 ×10⁻⁶ cm/s. The molecule also had a Papp B→A in data set [2] of 3.04 ×10⁻⁶ cm/s.
